This is an account of results in ChEMBL document CHEMBL1149260, “Synthesis of tropeines and allosteric modulation of ionotropic glycine receptors” (J Med Chem, 2004).

The species entered for assay [1] is Rattus norvegicus. Put plainly: Displacement of [3H]strychnine from glycine receptor in Wistar rat spinal cord synaptosomal membranes. Type of assay: cell membranes. Conditions: Membrane. In general terms: Loss of bound radioactivity is the signal in a displacement assay; it reports binding, not function.
The target in assay [2] is T1, Serotonin 3 (5-HT3) receptor (Rattus norvegicus, UniProt P35563+Q9JJ16).
T1 sequence (P35563 whole entry): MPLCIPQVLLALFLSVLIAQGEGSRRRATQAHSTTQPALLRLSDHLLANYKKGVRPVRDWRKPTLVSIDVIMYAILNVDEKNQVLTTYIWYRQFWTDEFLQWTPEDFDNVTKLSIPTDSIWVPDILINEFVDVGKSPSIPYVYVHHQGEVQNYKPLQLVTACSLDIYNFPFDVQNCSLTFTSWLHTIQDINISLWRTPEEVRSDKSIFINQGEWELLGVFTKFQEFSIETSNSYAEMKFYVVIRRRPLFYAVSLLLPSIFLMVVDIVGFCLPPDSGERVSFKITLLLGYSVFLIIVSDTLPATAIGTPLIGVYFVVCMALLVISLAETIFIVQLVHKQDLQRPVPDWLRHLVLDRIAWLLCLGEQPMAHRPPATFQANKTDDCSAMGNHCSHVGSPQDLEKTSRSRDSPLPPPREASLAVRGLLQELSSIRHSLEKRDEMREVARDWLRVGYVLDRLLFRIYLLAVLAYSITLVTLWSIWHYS
T1 sequence (Q9JJ16 whole entry): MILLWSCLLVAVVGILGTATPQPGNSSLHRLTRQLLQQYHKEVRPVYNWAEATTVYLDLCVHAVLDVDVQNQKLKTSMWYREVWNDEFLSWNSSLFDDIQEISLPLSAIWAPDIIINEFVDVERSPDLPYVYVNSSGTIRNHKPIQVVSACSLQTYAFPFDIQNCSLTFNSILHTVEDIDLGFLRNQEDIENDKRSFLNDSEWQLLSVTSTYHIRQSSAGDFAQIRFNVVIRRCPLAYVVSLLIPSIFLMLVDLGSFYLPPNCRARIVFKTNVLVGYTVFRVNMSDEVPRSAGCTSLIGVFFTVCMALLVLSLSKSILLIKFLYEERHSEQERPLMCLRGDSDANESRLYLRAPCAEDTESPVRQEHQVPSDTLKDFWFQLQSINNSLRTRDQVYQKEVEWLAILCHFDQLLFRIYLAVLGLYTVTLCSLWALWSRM
Description: Displacement of [3H]granisetron from 5HT3 receptor in Wistar rat cerebral cortex synaptosomal membranes. It is filed as cell membranes, Membrane. In outline:
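Male Wistar rat cerebral cortex plus hippocampus synaptosomal membranes, in 10 mM HEPES with 140 mM NaCl (pH 7.5). Incubated with 0.3 nM [3H]granisetron and varied tropeine concentrations for 2.5 h on ice. Nonspecific binding defined with 10 µM granisetron. Duplicate aliquots filtered on PEI-presoaked GF/B filters. Displacement curves fitted with variable slopes; 3-6 experiments.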

The target in assay [3] is Serotonin 3 (5-HT3) receptor (Rattus norvegicus) (UniProt P35563+Q9JJ16). Description: Selectivity for glycine receptor measured as KA over 5HT3 receptor measured as IC50 in Wistar rat synaptosomal membranes. Type of assay: cell membranes.

Compound `CN1[C@@H]2CC[C@H]1C[C@@H](NC(=O)c1cc(Cl)cc3c1OC(C)(C)C3)C2` returned a -Log KA in assay [1] of 6.57.
By IC50 is commonly meant the concentration needed to halve the response being measured. Lower therefore signals greater potency in that assay. Turning to `CC1(C)Cc2cc(Cl)cc(C(=O)O[C@H]3C[C@H]4CC[C@@H](C3)N4)c2O1`, the -Log KA in assay [1] was found to be 7.74. The same compound gave a half-maximal inhibitory concentration (IC50) in assay [2] of 56.2 nM. Also, the Selectivity ratio in assay [3] came to 3.37.
For `CN1[C@@H]2CC[C@H]1C[C@H](OC(=O)c1ccc(C(C)(C)C)cc1)C2`, in assay [1], the -Log KA came to 4.53.
The compound `O=C(O[C@@H]1C[C@H]2CC[C@@H](C1)N2)c1cccc(Cl)c1` registered a -Log KA in assay [1] of 7.65. The same compound had an IC50 in assay [2] of 692 nM. Moreover, the Selectivity ratio in assay [3] amounted to 33.7.
In assay [1], `Nc1cccc(C(=O)O[C@@H]2C[C@H]3CC[C@@H](C2)N3)c1` registered a -Log KA of 7.23. The same compound showed an IC50 in assay [2] of 577 nM. Further, the Selectivity ratio in assay [3] came to 10.3.
In assay [1], `CN1[C@@H]2CC[C@H]1C[C@@H](OC(=O)c1cc(Cl)cc(Cl)c1)C2` displayed a -Log KA of 5.99.
For the compound `CN1[C@@H]2CC[C@H]1C[C@H](OC(=O)c1ccccc1)C2` (stereo in doubt; 7) [listing 1 of 2 here], the -Log KA in assay [1] was 5.77. Besides, the Selectivity ratio in assay [3] is 0.3.
As for `CCc1ccc(C(=O)O[C@@H]2C[C@H]3CC[C@@H](C2)N3C)cc1`, the -Log KA in assay [1] is 5.34. Moreover, the IC50 in assay [2] was 182 nM. For the same compound, the Selectivity ratio in assay [3] worked out at 0.04.
In assay [1], `CN1[C@@H]2CC[C@H]1C[C@@H](OC(=O)c1cc(Cl)cc3c1OC(C)(C)C3)C2` yielded a -Log KA of 6.63. The same compound gave an IC50 in assay [2] of 7.18 nM. Also, the Selectivity ratio in assay [3] came out at 0.03.
As to `COc1cccc(C(=O)O[C@@H]2C[C@H]3CC[C@@H](C2)N3C)c1`, the -Log KA in assay [1] worked out at 7.08. The compound also gave an IC50 in assay [2] of 71 nM. In assay [3], the Selectivity ratio worked out at 0.87.
In the same order, the values of `CN1[C@@H]2CC[C@H]1C[C@H](OC(=O)c1cccc(Cl)c1)C2` are 6.31, 67.9 nM and 0.15.
Consider `CN1[C@@H]2CC[C@H]1C[C@H](OC(=O)c1ccccc1)C2` (stereo in doubt; 2a) [listing 1 of 2 here], for which the -Log KA in assay [1] was 6.39. Further, the Selectivity ratio in assay [3] was determined as 0.78.
Regarding `CN1[C@@H]2CC[C@H]1C[C@H](OC(=O)c1ccc([N+](=O)[O-])cc1)C2`, the -Log KA in assay [1] was 5.29. Besides, the IC50 in assay [2] was 1050 nM. In assay [3], the Selectivity ratio stood at 0.2.
In the same order, the values of `CCN1[C@@H]2CC[C@H]1C[C@@H](OC(=O)c1ccccc1)C2` are 6.14, 716 nM and 0.98.
Compound `CN1[C@@H]2CC[C@H]1C[C@H](OC(=O)c1cccc([N+](=O)[O-])c1)C2` displayed a -Log KA in assay [1] of 5.84.
With `CN1[C@@H]2CC[C@H]1C[C@H](OC(=O)c1ccccc1)C2` (stereo in doubt; 7) [listing 2 of 2 here], the IC50 in assay [2] was 499 nM.
Turning to `COc1cccc(C(=O)O[C@@H]2C[C@H]3CC[C@@H](C2)N3)c1`, the -Log KA in assay [1] is 8.11. Besides, the IC50 in assay [2] was 262 nM. In assay [3], the Selectivity ratio came out at 33.5.
Take `COc1cc(C(=O)O[C@@H]2C[C@H]3CC[C@@H](C2)N3C)cc(OC)c1OC`: the -Log KA in assay [1] worked out at 5.97. In assay [2], this compound had an IC50 of 231 nM. In addition, in assay [3], the Selectivity ratio came to 0.23.
`O=C(O[C@H]1C[C@H]2CC[C@@H](C1)N2)c1ccccc1` (stereo in doubt; 4a) [listing 1 of 2 here] had a half-inhibitory concentration (IC50) in assay [2] of 1560 nM.
The compound `O=C(O[C@H]1C[C@H]2CC[C@@H](C1)N2)c1ccccc1` (stereo in doubt; 8) [listing 1 of 2 here] came in with a -Log KA in assay [1] of 5.96. In addition, the Selectivity ratio in assay [3] was found to be 0.98.
For `CN1[C@@H]2CC[C@H]1C[C@H](OC(=O)c1ccccc1)C2` (stereo in doubt; 2a) [listing 2 of 2 here], the IC50 in assay [2] was 299 nM.
`O=C(O[C@H]1C[C@H]2CC[C@@H](C1)N2)c1ccccc1` (stereo in doubt; 4a) [listing 2 of 2 here]: the -Log KA in assay [1] is 7.98. Also, the Selectivity ratio in assay [3] worked out at 161.
Consider `CN1[C@@H]2CC[C@H]1C[C@H](NC(=O)c1ccccc1)C2`, for which the -Log KA in assay [1] was 4.8.
In assay [2], `O=C(O[C@H]1C[C@H]2CC[C@@H](C1)N2)c1ccccc1` (stereo in doubt; 8) [listing 2 of 2 here] had an IC50 of 1000 nM.
